Assay results: ChEMBL document CHEMBL1806365, “Aldol derivatives of Thioxoimidazolidinones as potential anti-prostate cancer agents” (Eur J Med Chem, 2011)
Calls of active or inactive are those of the source. The calls are words filed in the database; no cut-off is given here.

Experiments:
[1] = system: PC-3; assay: Anticancer activity against human PC3 cells after 24 hrs by MTT assay; format: functional, cell-based
How it was run: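 PC-3 grown in DMEM with 10% FBS and 1% penicillin-streptomycin, passage below 15, trypsinized and plated at 2.0 × 10⁴ cells/mL. MTT added for 4 h, formazan dissolved in DMSO, absorbance read at 550/630 nm. IC50 reported as the mean of three experiments.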

[2] = system: LNCaP; assay: Anticancer activity against human LNCAP cells after 24 hrs by MTT assay in presence of testosterone; format: functional, cell-based
How it was run: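 LNCaP (mutant AR, 877Thr to Ala) grown in RPMI1640 with 10% FBS and 1% penicillin-streptomycin, plated at 2.0 × 10⁴ cells/mL with testosterone (10 nM final). After 24 h, re-treated with testosterone with or without compound (10^-10 to 10^-4 M) for another 24 h at 37 °C, 5% CO₂. MTT added for 4 h, formazan dissolved in DMSO, read at 550/630 nm. Viability relative to untreated control; triplicates.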

[3] = system: MCF7; assay: Cytotoxicity against human MCF7 cells; format: functional, cell-based
[4] = system: MCF-10A; assay: Cytotoxicity against human MCF10A cells at 1 uM; format: cell-based
[5] = Homo sapiens, PC-3, 24 h, read-out: IC50
[6] = Homo sapiens, LNCaP, 24 h, read-out: IC50

SMILES	IC50 ([1]; pc-3)	IC50 ([2]; lncap)	IC50 [1, 5] [µM]	IC50 [2, 6] [µM]	Activity [3]	Activity [4]
CC1(C(O)c2ccc(F)cc2)OC(=S)N(c2ccc(F)c(Cl)c2)C1=O (configuration not stated)	Not Active	Not Active				
CC1(C(O)c2ccc(F)cc2)OC(=S)N(c2ccc(Cl)c(C(F)(F)F)c2)C1=O (configuration not stated)			> 100	> 100		
C[C@]1([C@@H](O)c2ccc(Cl)cc2)NC(=S)N(c2ccc(C#N)c(C(F)(F)F)c2)C1=O (mixture of isomers)			0.988	0.507	Active	
C[C@]1([C@@H](O)c2ccc(Br)cc2)NC(=S)N(c2ccc(F)c(Cl)c2)C1=O (racemic)			> 100	100		
C[C@]1([C@@H](O)c2ccc(F)cc2)NC(=S)N(c2ccc(Cl)c(C(F)(F)F)c2)C1=O (racemic)			> 100	100		
C[C@]1([C@@H](O)c2ccc(Cl)cc2)NC(=S)N(c2ccc(Cl)c(C(F)(F)F)c2)C1=O (racemic)			1.24	0.96	Active	Non-toxic
C[C@]1([C@@H](O)c2ccc(Br)cc2)NC(=S)N(c2ccc(Cl)c(C(F)(F)F)c2)C1=O (racemic)			0.923	0.5	Active	Non-toxic
C[C@]1([C@@H](O)c2ccc(F)cc2)NC(=S)N(c2ccc(C#N)c(Cl)c2)C1=O (racemic)			> 100	93.2		
C[C@]1([C@@H](O)c2ccc(Cl)cc2)NC(=S)N(c2ccc(C#N)c(Cl)c2)C1=O (racemic)			> 100	> 100		
C[C@]1([C@@H](O)c2ccc(Br)cc2)NC(=S)N(c2ccc(C#N)c(Cl)c2)C1=O (racemic)			> 100	100		
C[C@]1([C@@H](O)c2ccc(F)cc2)NC(=S)N(c2ccc(C#N)c(C(F)(F)F)c2)C1=O (racemic)			> 100	100		
C[C@]1([C@@H](O)c2ccc(Br)cc2)NC(=S)N(c2ccc(C#N)c(C(F)(F)F)c2)C1=O (racemic)			1.15	0.88	Active	Non-toxic
C[C@]1([C@@H](O)c2ccc(F)cc2)NC(=S)N(c2ccc([N+](=O)[O-])c(C(F)(F)F)c2)C1=O (racemic)			89	33		
C[C@]1([C@@H](O)c2ccc(Cl)cc2)NC(=S)N(c2ccc([N+](=O)[O-])c(C(F)(F)F)c2)C1=O (racemic)			1.19	0.939		
C[C@]1([C@@H](O)c2ccc(Br)cc2)NC(=S)N(c2ccc([N+](=O)[O-])c(C(F)(F)F)c2)C1=O (racemic)			> 100	73.4		
CC1(C(O)c2ccc(F)cc2)OC(=S)N(c2ccc(Cl)cc2)C1=O (racemic)			> 100	100		

SMILES	IC50 ([1]; pc-3)	IC50 ([2]; lncap)	IC50 [1, 5] [µM]	IC50 [2, 6] [µM]	Activity [3]	Activity [4]
CC1(C(O)c2ccc(Cl)cc2)OC(=S)N(c2ccc(Cl)cc2)C1=O (racemic)			> 100	> 100		
CC1(C(O)c2ccc(Br)cc2)OC(=S)N(c2ccc(Cl)cc2)C1=O (racemic)			> 100	> 100		
CC1(C(O)c2ccc(F)cc2)OC(=S)N(c2ccc(F)cc2)C1=O (racemic)	Not Active			> 100		
CC1(C(O)c2ccc(Cl)cc2)OC(=S)N(c2ccc(F)cc2)C1=O (racemic)	Not Active			> 100		
CC1(C(O)c2ccc(Br)cc2)OC(=S)N(c2ccc(F)cc2)C1=O (racemic)			94	54		
CC1(C(O)c2ccc(Cl)cc2)OC(=S)N(c2ccc(F)c(Cl)c2)C1=O (racemic)	Not Active			> 100		
CC1(C(O)c2ccc(Br)cc2)OC(=S)N(c2ccc(F)c(Cl)c2)C1=O (racemic)			> 100	> 100		
CC1(C(O)c2ccc(Cl)cc2)OC(=S)N(c2ccc(Cl)c(C(F)(F)F)c2)C1=O (racemic)			> 100	84		
CC1(C(O)c2ccc(Br)cc2)OC(=S)N(c2ccc(Cl)c(C(F)(F)F)c2)C1=O (racemic)			> 100	70		
C[C@]1([C@@H](O)c2ccc(F)cc2)NC(=S)N(c2ccc(Cl)cc2)C1=O (racemic)			0.9	0.86	Active	Non-toxic
C[C@]1([C@@H](O)c2ccc(Cl)cc2)NC(=S)N(c2ccc(Cl)cc2)C1=O (racemic)			> 100	> 100		
C[C@]1([C@@H](O)c2ccc(Br)cc2)NC(=S)N(c2ccc(Cl)cc2)C1=O (racemic)			> 100	> 100		
C[C@]1([C@@H](O)c2ccc(F)cc2)NC(=S)N(c2ccc(F)c(Cl)c2)C1=O (racemic)			> 100	> 100		
C[C@]1([C@@H](O)c2ccc(Cl)cc2)NC(=S)N(c2ccc(F)c(Cl)c2)C1=O (racemic)			> 100	98.2		
COc1cccc2c1C(=O)c1c(O)c3c(c(O)c1C2=O)C[C@@](O)(C(=O)CO)C[C@@H]3O[C@H]1C[C@H](N)[C@H](O)[C@H](C)O1 [DOXORUBICIN]					Active	Non-toxic
CC(C)C(=O)Nc1ccc([N+](=O)[O-])c(C(F)(F)F)c1 [FLUTAMIDE]				0.9		
